# Bioassay records: PubChem BioAssay, several laboratories
# An excerpt weighted towards active compounds, which were near 5.1% of everything screened.
# STAT3 act: STAT3 signaling activation; 0.91% of 190,000 active; U3A cells, IL-6 STAT3-luciferase reporter, luminescence; 100% = signal with IL-6 EC80 alone; AID 871; activation (% of control), % at 5.6 µM;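 active means activation above the screen-wide mean of compound activation plus 3 SD, cut at about 130% in these data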;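 further: 0% = background luminescence of wells with medium and substrate only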
#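 Material: human U3A cells carrying STAT3-luciferase construct. Measured by: reporter luminescence signal. Timing: compound 1 h, then IL-6 6 h at 37 °C.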
# APP 5'UTR act: APP 5'UTR luciferase reporter activation; SH-SY5Y APP 5'UTR luciferase reporter, luminescence; zero percent = DMSO vehicle wells; activation, % at 2 µM; 1% of 190,000 active; AID 1276;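 active means activation above a set limit, based on mean plus 3 SD of controls, cut at about 140% in these data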
# STAT1 blocker: reduces IFN-gamma driven STAT1 reporter signal | NIH 3T3 STAT1-luciferase reporter, luminescence | inhibition, % at 5.5 µM | 0.35% of 200,000 active;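 active means inhibition above a set limit, the mean inhibition across all tested compounds plus 3 SD, cut at about 34% in these data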;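 further: 0% = IFN-gamma with DMSO and 100% = IFN-gamma with 300 µM nifuroxazide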
# STAT3 inh: STAT3 signaling inhibition. U3A cells, IL-6 STAT3-luciferase reporter, luminescence; host cell line lacks STAT1. inhibition, % at 5.5 µM. 0.89% of 190,000 active;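 active means inhibition above the mean inhibition across all screened compounds plus 3 SD, cut at about 44% in these data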;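 further: 0% = DMSO only wells and 100% = 100 µM nifuroxazide control wells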
# STAT1 act: increases IFN-gamma driven STAT1 reporter signal; activation (% of control), % at 5.5 µM; NIH 3T3 STAT1-luciferase reporter, luminescence; 100% = IFN-gamma alone, no compound; 2.6% of 200,000 active;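 active means activation above the screen-wide mean activation plus 3 SD, cut at about 130% in these data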;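 further: raw ratio to IFN-gamma control signal so 100% means no change and 0% no light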
# NF-kB expr up: compounds increasing NF-kB expression in human neuronal cells. NF-kB reporter expression; hits give high values. fold change at 12.5 µM. 1.6% of 190,000 active; in the data active means fold change above about 3.3
# Numbers without * were called inactive; . = no result shown.
SMILES,STAT3 act,APP 5'UTR act,STAT1 blocker,STAT3 inh,STAT1 act,NF-kB expr up
O=C(CC(=O)Nc1ccccn1)Nc1ccccn1,102,0,0,-2,100,1.6
FC(F)(F)c1cc(-c2ccccc2)nc(N2CCCCCC2)n1,101,5,3,1,97,0.94
Cc1cc(-c2ccc(F)cc2)nc2cc(C(N)=O)nn12,110,-11,1,-14,99,0.85
Cc1ccc(NC(=O)CSCC(=O)O)cc1,101,-11,3,2,96,1.1
C(=N\Nc1nc(-c2ccccc2)cs1)/c1cccnc1,95,48,-49,13,144*,2.3
O=[N+]([O-])c1ccc(N/N=C/c2ccc[nH]2)cc1,82,-65,12,21,90,26*
CCOc1ccc(OCC)c(Nc2cc(C)nc3ncnn23)c1,88,13,12,14,89,1.5
Brc1ccc(OCc2cn3ccccc3n2)cc1,73,140*,-50,38,147*,4.6*
NC(=O)CSc1nnc(Cn2cnc3ccccc32)o1,99,1,8,7,91,1.4
Cc1ncoc1C(=O)N1CCc2c([nH]c3ccccc23)C1c1ccccc1F (centres undefined),130,-8,8,-33,91,1.3
N/C(Cc1cccc2ccccc12)=N\OC(=O)c1cccs1,110,10,-1,-10,101,0.99
c1ccc(-c2noc(COc3ccc4c(c3)OCO4)n2)cc1,109,100,-27,-11,125,4.1*
Cc1ccc(C)c2nc3sc(C(=O)N4CCOCC4)c(N)c3cc12,103,64,-49,-1,144*,1.9
c1ccc(CSc2ccc(-c3cccs3)nn2)nc1,94,78,-38,15,136*,2.5
COc1ccc(-c2cc(C(=O)NCC3CCCO3)c3cc(C)ccc3n2)cc1 (centres undefined),103,12,-39,7,133*,1.4
COc1ccc(NC(=O)c2ccccc2F)cc1Cl,94,120,-21,14,119,4.3*
CCCCCC(=O)Nc1nc2ccccc2[nH]1,105,68,-32,-3,129*,2.7
COc1ccc(-c2coc3cc(OC)cc(O)c3c2=O)cc1,102,155*,-48,-1,143*,5.5*
COc1cccc(-n2c(SCC(N)=O)nnc2-c2c[nH]c3ccccc23)c1,97,.,-4,13,104,1.1
CC(/C=N/NC(=O)Cc1cccs1)=C\c1ccccc1,115,77,-26,-17,124,1.9
O=C(COC(=O)c1ccc[nH]c1=O)NC1CCCC1,97,-3,1,8,100,1.4
Clc1ccc(C2=NNC(=NCc3ccccc3)SC2)cc1,95,13,-18,9,116,1.3
O=S(=O)(NCc1ccncc1)c1ccccc1,72,-1,12,32,88,0.99
CC(C)(C)c1csc(N/N=C/c2cccnc2)n1,96,77,-54,5,150*,3
Cn1c(-c2sc(=S)n(-c3ccccc3)c2N)nc2ccccc21,133*,-2,-3,-38,103,1.5
SMILES,STAT3 act,APP 5'UTR act,STAT1 blocker,STAT3 inh,STAT1 act,NF-kB expr up
Cc1csc(NC(=O)CSc2nnc(-c3ccccc3)o2)n1,111,136*,-29,-5,126,3.1
N#Cc1ccc(NC(=O)CCc2nc3ccccc3s2)cc1,104,11,-5,-4,104,1.1
Fc1cccc(Cl)c1Cc1noc(/C=C/c2ccccc2)n1,99,48,-23,12,121,1.6
COc1ccc(-n2cnc(N)c2C(=O)c2cccc([N+](=O)[O-])c2)cc1,103,-43,2,-1,98,0.85
O=C(NN=C1C2CC3CC1CC(Cl)(C3)C2)c1cccs1,97,141*,-31,5,128,1.4
COc1ccc(NC(=O)c2cc([N+](=O)[O-])ccc2O)cc1,11,-12,94*,105*,14,.
FC(F)(F)c1cnc(-c2cnc(-c3ccncc3)nc2)c(Cl)c1,85,58,-45,21,140*,0.7
CCCC(=O)c1ccc(N2CCCCCC2)c(F)c1,102,8,-15,3,114,2.1
CC(=O)Nc1ccc2c(c1)ncn2-c1ccc(C)cc1,97,225*,-48,5,146*,5.1*
O=C(Nc1ccc2cn[nH]c2c1)c1ccccc1F,95,82,-50,4,147*,1
Cc1ccc(CNc2nc(C)nc3sc4c(c23)CCC4)cc1,75,-5,21,34,81,1
CC(C)(C)c1ccc(/C=C/C(=O)O)s1,110,-9,-3,-2,103,1.3
CCC(=O)N/C(N)=N/c1nc(C)c2cc(OC)ccc2n1,122,27,-36,-21,134*,1.5
O=C(Nc1nnc(-c2cccs2)s1)C1CC1,101,27,-34,1,130*,1.7
C=C(C(=O)c1ccccc1)C(C)C(=C)C(=O)c1ccccc1,94,-41,18,6,83,8.5*
Cc1ccc(-n2nc(C)c3c(C)c(CCC(=O)NCc4ccco4)c(C)nc32)cc1,.,10,.,.,.,1
c1csc(Cc2nc3ccccc3[nH]2)c1,99,27,-2,6,100,1.9
COc1ccc(/C=C/c2nc(-c3ccccc3O)n[nH]2)cc1,99,170*,13,-1,89,7.6*
COc1ccc(-c2csc(NC(=O)c3ccccc3NS(=O)(=O)c3ccc(F)c(F)c3)n2)cc1,37,6,63*,79*,40,0.8
CCn1c(SCC(=O)N2CCOCC2)nc2ccccc21,94,14,3,10,95,0.89
C/C(=N\NC(=O)c1ccccc1)c1ccc2c(c1)OCO2,113,45,-18,-7,117,2.1
C=CCOC(=O)/C(=C\c1ccccc1)NC(=O)c1ccc(C)cc1,114,66,-38,-10,132*,0.78
CCCCCCc1cc2cc(S(=O)(=O)c3ccc(F)cc3)c(=O)oc2cc1O,101,-17,-2,2,102,1.1
COc1ccccc1NC(=O)c1cc2ccccc2o1,165*,46,-58,-73,154*,2.4
C=CCSc1nc2ccccc2c(=O)n1Cc1ccccc1,101,21,3,2,96,1.1
O=C(Nc1ccccc1Sc1ccccc1)C1CCCO1 (centres undefined),106,.,-3,-4,103,0.84
OCC1CCCCN1C(=S)Nc1cccc(Cl)c1 (centres undefined),103,27,-37,2,130*,0.84
